Tested on: not listed separately
Test: Clearance in rat liver microsomes at 1 uM in presence of NADPH generating system measured for 10 to 90 mins by LC-MS/MS analysis
Format: ADME, Microsome
Procedure, shortened: (§1)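 Rat liver microsomes; stability expressed as t1/2 (min) and intrinsic clearance (μL/min/mg).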

SMILES	CLH [µL/min/mg]
Cn1cc(-c2cc(F)ccc2N2CCN(CCCc3c[nH]c4ccc(F)cc34)CC2)cn1	146
COc1ccc2[nH]c([S+]([O-])Cc3ncc(C)c(OC)c3C)nc2c1 (stereo not drawn) [OMEPRAZOLE]	163
Fc1ccc2[nH]cc(CCCCN3CCN(c4nsc5ccccc45)CC3)c2c1	403
Fc1ccc2[nH]cc(CCN3CCN(c4nsc5ccccc45)CC3)c2c1	452
Fc1ccc(N2CCN(CCCc3c[nH]c4ccc(F)cc34)CC2)c(-c2cn[nH]c2)c1	192

The remaining lines, values ahead:

CLH [µL/min/mg]	SMILES
75.6	Fc1ccc(C2CCN(CCCc3c[nH]c4ccc(F)cc34)CC2)c(-c2ccsc2)c1
56.5	Fc1ccc(N2CCN(CCCc3c[nH]c4ccc(F)cc34)CC2)c(-c2ccsc2)c1

Molecular target: T1, 5-hydroxytryptamine receptor 7 (Homo sapiens, UniProt P34969)
Test: Displacement of [3H]-LSD from 5HT7 receptor (unknown origin) expressed in CHO cell membranes incubated for 120 mins by scintillation counting method

T1 sequence (P34969 whole entry): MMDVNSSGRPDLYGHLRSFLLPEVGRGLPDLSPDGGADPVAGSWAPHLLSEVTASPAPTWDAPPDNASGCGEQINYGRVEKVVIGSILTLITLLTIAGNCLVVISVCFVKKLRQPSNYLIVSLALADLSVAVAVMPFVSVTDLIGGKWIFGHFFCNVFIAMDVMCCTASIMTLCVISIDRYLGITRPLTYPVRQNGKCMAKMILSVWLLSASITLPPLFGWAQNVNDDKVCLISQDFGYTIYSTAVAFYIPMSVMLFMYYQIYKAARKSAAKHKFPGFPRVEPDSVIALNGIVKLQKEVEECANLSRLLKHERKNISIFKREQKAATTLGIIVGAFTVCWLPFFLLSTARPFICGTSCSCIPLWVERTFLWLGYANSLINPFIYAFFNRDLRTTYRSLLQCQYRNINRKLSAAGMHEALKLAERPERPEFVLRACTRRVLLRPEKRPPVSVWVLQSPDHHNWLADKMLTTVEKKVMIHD

SMILES	Ki [nM]
Fc1ccc2[nH]cc(CCN3CCN(c4nsc5ccccc45)CC3)c2c1	0.99
Fc1ccc(N2CCN(CCCc3c[nH]c4ccc(F)cc34)CC2)c(-c2cn[nH]c2)c1	0.9

Second part, the molecule after the results:

Ki [nM]	SMILES
11	Fc1ccc(N2CCN(CCCc3c[nH]c4ccc(F)cc34)CC2)c(-c2cccs2)c1
2	Fc1ccc(N2CCN(CCCc3c[nH]c4ccc(F)cc34)CC2)c(-c2ccsc2)c1

Tested on: not listed separately
Test: Half life in rat liver microsomes at 1 uM in presence of NADPH generating system measured for 10 to 90 mins by LC-MS/MS analysis
Format: ADME, Microsome
Procedure, shortened: as §1

SMILES	half-life at 1 µM [min]
Cn1cc(-c2cc(F)ccc2N2CCN(CCCc3c[nH]c4ccc(F)cc34)CC2)cn1	9.5
Fc1ccc2[nH]cc(CCCCN3CCN(c4nsc5ccccc45)CC3)c2c1	3.4
Fc1ccc2[nH]cc(CCN3CCN(c4nsc5ccccc45)CC3)c2c1	3.1
Fc1ccc(N2CCN(CCCc3c[nH]c4ccc(F)cc34)CC2)c(-c2cn[nH]c2)c1	7.2

Other lines, results leading:

half-life at 1 µM [min]	SMILES
18.3	Fc1ccc(C2CCN(CCCc3c[nH]c4ccc(F)cc34)CC2)c(-c2ccsc2)c1
24.5	Fc1ccc(N2CCN(CCCc3c[nH]c4ccc(F)cc34)CC2)c(-c2ccsc2)c1

Molecular target: Sodium-dependent serotonin transporter (Rattus norvegicus) (UniProt P31652)
Test: Inhibition of rat synaptosomes 5HT transporter assessed as reduction in [3H]serotonin reuptake at 10 uM incubated for 15 mins by scintillation counting method relative to control
Format: subcellular
Procedure, shortened: (§2)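 Single-concentration screen at 10 μM, reported as percent inhibition; 5-HT1A by [3H]-8-OH-DPAT displacement from HEK-293 membrane homogenates, 5-HT7 by [3H]-LSD displacement from CHO membrane homogenates, SERT by [3H]-5-HT uptake into rat brain synaptosomes.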

Sequence of Sodium-dependent serotonin transporter (Rattus norvegicus) (P31652 whole entry): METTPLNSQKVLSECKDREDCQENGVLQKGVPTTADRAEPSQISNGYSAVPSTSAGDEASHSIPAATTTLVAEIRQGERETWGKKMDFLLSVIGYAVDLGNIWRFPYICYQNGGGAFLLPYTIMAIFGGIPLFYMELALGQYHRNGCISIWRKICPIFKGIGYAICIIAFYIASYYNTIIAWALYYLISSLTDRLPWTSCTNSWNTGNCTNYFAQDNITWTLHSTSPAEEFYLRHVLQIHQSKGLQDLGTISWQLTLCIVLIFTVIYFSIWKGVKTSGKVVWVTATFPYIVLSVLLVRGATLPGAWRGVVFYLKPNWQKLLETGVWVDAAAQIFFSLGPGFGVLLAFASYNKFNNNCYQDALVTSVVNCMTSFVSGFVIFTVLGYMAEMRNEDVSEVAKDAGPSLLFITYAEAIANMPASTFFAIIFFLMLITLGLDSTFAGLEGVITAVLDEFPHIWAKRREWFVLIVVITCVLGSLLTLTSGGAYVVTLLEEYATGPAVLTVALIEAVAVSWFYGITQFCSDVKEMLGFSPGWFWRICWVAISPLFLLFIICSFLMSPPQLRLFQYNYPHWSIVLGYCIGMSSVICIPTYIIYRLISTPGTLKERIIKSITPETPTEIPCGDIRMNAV

inhibition [%]	SMILES
78.9	Fc1ccc(N2CCN(CCCc3c[nH]c4ccc(F)cc34)CC2)c(-c2cc[nH]c2)c1

Molecular target: T2, 5-hydroxytryptamine receptor 1A (Homo sapiens, UniProt P08908)
T2 sequence (P08908 whole entry): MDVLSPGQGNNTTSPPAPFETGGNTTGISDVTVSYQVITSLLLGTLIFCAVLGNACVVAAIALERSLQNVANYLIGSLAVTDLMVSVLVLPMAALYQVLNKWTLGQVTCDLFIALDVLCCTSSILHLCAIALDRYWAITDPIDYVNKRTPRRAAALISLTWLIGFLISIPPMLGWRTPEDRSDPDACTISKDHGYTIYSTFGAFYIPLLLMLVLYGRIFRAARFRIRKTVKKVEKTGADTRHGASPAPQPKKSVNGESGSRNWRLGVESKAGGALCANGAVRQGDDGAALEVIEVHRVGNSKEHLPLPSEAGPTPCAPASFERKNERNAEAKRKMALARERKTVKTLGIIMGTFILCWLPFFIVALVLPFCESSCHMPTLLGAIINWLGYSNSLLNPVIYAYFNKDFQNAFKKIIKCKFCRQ
Test: Displacement of [3H]-8-OH-DPAT from 5HT1A receptor (unknown origin) expressed in HEK293 cells membranes incubated for 60 mins by scintillation counting method
Format: cell membranes

SMILES	Ki [nM]
Fc1ccc2[nH]cc(CCN3CCN(c4nsc5ccccc45)CC3)c2c1	1.6
Fc1ccc(N2CCN(CCCc3c[nH]c4ccc(F)cc34)CC2)c(-c2cn[nH]c2)c1	6.3

Second part, the molecule after the results:

Ki [nM]	SMILES
38	Fc1ccc(N2CCN(CCCc3c[nH]c4ccc(F)cc34)CC2)c(-c2cccs2)c1
8.4	Fc1ccc(N2CCN(CCCc3c[nH]c4ccc(F)cc34)CC2)c(-c2ccsc2)c1

Molecular target: Sodium-dependent serotonin transporter (Rattus norvegicus, UniProt P31652)
Test: Inhibition of rat synaptosomes 5HT transporter assessed as reduction in [3H]serotonin reuptake incubated for 15 mins by scintillation counting method
Format: subcellular

Sequence of Sodium-dependent serotonin transporter (P31652 whole entry): as the sequence (P31652 whole entry) above

SMILES	IC50 [nM]
Cn1cc(-c2cc(F)ccc2N2CCN(CCCc3c[nH]c4ccc(F)cc34)CC2)cn1	2.7
Fc1ccc2[nH]cc(CCCCN3CCN(c4nsc5ccccc45)CC3)c2c1	7.08
Fc1ccc2[nH]cc(CCN3CCN(c4nsc5ccccc45)CC3)c2c1	23
Fc1ccc(N2CCN(CCCc3c[nH]c4ccc(F)cc34)CC2)c(-c2cn[nH]c2)c1	1.3

Now from value to molecule:

IC50 [nM]	SMILES
21	Fc1ccc(N2CCN(CCCc3c[nH]c4ccc(F)cc34)CC2)c(-c2cccs2)c1
14	Fc1ccc(C2CCN(CCCc3c[nH]c4ccc(F)cc34)CC2)c(-c2ccsc2)c1
4	Fc1ccc(N2CCN(CCCc3c[nH]c4ccc(F)cc34)CC2)c(-c2ccsc2)c1

Molecular target: T1, 5-hydroxytryptamine receptor 7
Test: Displacement of [3H]-LSD from 5HT7 receptor (unknown origin) expressed in CHO cell membranes at 10 uM incubated for 120 mins by scintillation counting method relative to control
Procedure, shortened: as §2

inhibition [%]	SMILES
99.1	Fc1ccc(N2CCN(CCCc3c[nH]c4ccc(F)cc34)CC2)c(-c2cc[nH]c2)c1
98.5	Fc1ccc2[nH]cc(CCCCN3CCN(c4nsc5ccccc45)CC3)c2c1

Molecular target: T3, 5-hydroxytryptamine receptor 1A (Homo sapiens) (UniProt P08908)
T3 sequence (whole entry): T2 sequence (P08908 whole entry)
Test: Displacement of [3H]-8-OH-DPAT from 5HT1A receptor (unknown origin) expressed in HEK293 cells membranes at 10 uM incubated for 60 mins by scintillation counting method relative to control
Format: cell membranes
Procedure, shortened: as §2

inhibition [%]	SMILES
97.4	Fc1ccc(N2CCN(CCCc3c[nH]c4ccc(F)cc34)CC2)c(-c2cc[nH]c2)c1
101	Fc1ccc2[nH]cc(CCCCN3CCN(c4nsc5ccccc45)CC3)c2c1
